A number with no mark means an inactive call. Results filed as inconclusive are left out. Calls of active or inactive are those of the source.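 How the source made its calls, unless noted: active means inhibition over a set limit, the all-compound mean plus 3 SD, in both replicate runs; inconclusive means over that limit in just one replicate run; inactive means at or under that limit in both runs.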
Assays:
[1] = S. cerevisiae growth inhibition in permissive medium (OD615), pilot counter-assay for S. cerevisiae lifespan shortening project, permissive growth control (AID 705;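 active means growth inhibition above 25% in both replicates, a cutoff set 3 SD above the mean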); conditions: OD615, 24 h, at 10 µM, active compounds read high
Method in brief: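 Material: engineered DeaD yeast; compound dosing: one dose 10 µM, DMSO 0.25% final; measure: yeast growth inhibition indicated by reduced 24 h OD615; detection: OD615 turbidity read; incubation: cells pre-grown 4 h, then 24 h compound exposure, 30 °C humidified; medium: permissive synthetic complete medium with raffinose and galactose carbon sources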

[2] = S. cerevisiae growth inhibition in restrictive medium, OD615, pilot screen, restrictive growth control, yeast lifespan reduction project (AID 706;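 active means growth inhibition above a set limit, 3 SD over mean compound inhibition, in both replicates, cut at about 43% in these data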;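 further: modified DeaD lifespan yeast strain shifted to restrictive glucose medium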); conditions: OD615, 48 h, at 10 µM, active compounds read high
Method in brief: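 material = engineered S. cerevisiae DeaD strain | medium = glucose-based CSMM-D restrictive medium | times = 4 h pre-incubation, 48 h exposure at 30 °C | technique = OD615 absorbance reading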

[3] = doxorubicin toxicity protection in MRP-1 cells – H69AR cells, CellTiter-Glo, duplicate, MRP-1 activator project, pilot screen (AID 807;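 active means viability increase at or above a cutoff of the median across tested compounds plus 3 SD, cut at about 8.5% in these data, passing the limit was not always enough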;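 further: compound pretreatment 18-22 h then 72 h combined with doxorubicin; 0% = doxorubicin alone and 100% = vehicle without doxorubicin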); conditions: H69AR viability with doxorubicin, CellTiter-Glo luminescence; at 10 µM; active compounds read high
[4] = viability of HCT116 without oncogenic beta-catenin – human colon tumor cells, pilot screen (AID 823;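 active means cell viability at or below a set limit in both duplicate runs, the limit being the all-compound median minus 4 SD, cut at about 23% in these data, passing the limit was not always enough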;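 further: 0% = wells killed by 20 µM Hyamine and 100% = untreated DMSO cell wells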); conditions: HCT116 beta-catenin knockout viability, CellTiter-Glo, 60 h; at 10 µM; active compounds read low
[5] = viability of PTEN-null HCT116 cells – cell-based, HCT116 clonal line, CellTiter-Glo, pilot screen (AID 824;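 active means viability at or below 27.92% in each of two runs, the all-compound median minus 4 SD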;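 further: 0% = 20 µM Hyamine control and 100% = vehicle cell control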); conditions: HCT116 PTEN-deleted viability, 60 h, at 10 µM, active compounds read low
[6] = RAM pathway blockade in budding yeast – dse1pr::URA3 reporter, 5-FOA selection, pilot screen (AID 869);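 further: 0% = DMSO wells with no growth and 100% = 10 µM 1-NA-PP1 with full growth; RAM network block rescues cells from 5-FOA so hits raise OD615 growth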; conditions: S. cerevisiae dse1pr::URA3 5-FOA growth, OD615, 2 d; at 10 µM; active compounds read high; strain carries analog-sensitive mutant Cbk1 kinase
[7] = RAM signaling pathway blockade in yeast – S. cerevisiae, Pdr1DBD-CYC8 efflux-inhibited sensitized strain, primary screen (AID 1298;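 active means RAM network inhibition above 8.4% in each of two replicates, 3 SD over the compound average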;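 further: 0% = DMSO untreated cells without growth and 100% = 10 µM 1-NA-PP1 full growth; higher means more yeast growth rescued from 5-FOA killing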); conditions: S. cerevisiae cbk1-as DSE1-URA3 strain, 5-FOA growth OD615, 2 d; at 50 µM; active compounds read high

Row | SMILES | growth inhibition [1] | growth inhibition [2] | viability increase [3] | viability [4] | viability [5] | inhibition [6] | RAM network inhibition [7]
1 | Cc1ccc(S(=O)(=O)N2CCCC(C(=O)N(Cc3cccs3)C3CC3)C2)cc1 (stereo unspecified) | -7.06% | -14.9% | -0.66% | 61.3% | 71.5% | 0.39% | 7.4%
2 | Cc1cc2cc(CCNC(=O)c3c(-c4ccccc4Cl)noc3C)c(=O)[nH]c2cc1C | -14.1% | -2.13% | -3.71% | 94.9% | 94.7% | 1.85% | 3.43%
3 | COc1ccccc1CNC(=O)Cn1cc2c(n1)CCCC2 | -6.06% | -7.73% | 13.7% (active) | 107% | 101% | 0.685% | 3.05%
4 | CCOC(=O)Cn1c(CN2CC(C)OC(C)C2)nc2c1c(=O)n(C)c(=O)n2C (stereo unspecified) | 3.12% | 8.5% | 0.25% | 95.2% | 95% | -0.31% | -1.12%
5 | CC1(C)Cc2c(C#N)c(N3CCCC3)nc(-c3ccco3)c2CO1 | -9.34% | -8.21% | -5.07% | 90.3% | 85.7% | 1.39% | -1.01%
6 | COc1cc(C2C3=C(CC(c4ccco4)CC3=O)Nc3ccccc3N2C(C)=O)cc(OC)c1OC (stereo unspecified) | -0.74% | 8.4% | -3.38% | 91.8% | 89% | 1.3% | 6.7%
7 | O=C1C2CC=C(Cl)CC2C(=O)N1CC1Cc2ccccc2CO1 (stereo unspecified) | -5.07% | 0.875% | 1.29% | 96.2% | 101% | 2.77% | -2.81%
8 | CN(CC(=O)NC1CCCCCCC1)S(=O)(=O)c1cccc2cccnc12 | 0.055% | 0.405% | -1.32% | 93.2% | 87.1% | 1.26% | 2.33%
9 | CS(=O)(=O)Nc1ccc2c3c(cccc13)CC2 | -15.4% | -15.1% | -1.25% | 97.7% | 90.1% | 1.14% | 7.52%
10 | Cc1cc(C(F)(F)F)n2ncc(C(=O)O)c2n1 | 2.26% | 0.105% | -0.34% | 98.3% | 91% | -0.025% | 0.78%
11 | Cc1ccc(N)c(C(O)(C(F)(F)F)C(F)(F)F)c1 | -4.98% | -2.67% | 2.71% | 105% | 99.6% | -0.695% | 2.27%
12 | Cc1ccc(C(=O)N(Cc2nc(-c3ccc(C)cc3)no2)C(C)C)cc1 | -14.3% | -18.5% | 0.77% | 100% | 94.5% | 1.33% | 5.26%
13 | CCOC(=O)C1CCN(C(=O)C2c3ccccc3C(=O)N(C)C2c2ccc(OC)cc2)CC1 (stereo unspecified) | -7.75% | -16.1% | -4.5% | 76.3% | 85.8% | 2.1% | 1.79%
14 | C=CCn1cnc2scc(-c3ccccc3)c2c1=O | 2.71% | 10.9% | -1.68% | 93.6% | 84.2% | 2.52% | 0.21%
15 | CC(=NCCc1ccccc1)C1=C(O)CSC1=O | -3.27% | -6.07% | -1.75% | 99.4% | 96.3% | 0.97% | 1%
16 | c1ccc(Cn2ncc3c(N4CCCCC4)ncnc32)cc1 | -0.96% | 8.13% | -0.97% | 96.2% | 95.4% | 0.01% | 3.67%
17 | CC12C(=O)N(c3cccc4cccnc34)C(=O)C1C1C=CC2C1 (stereo unspecified) | -7.71% | 2.71% | -1.54% | 103% | 102% | 0.395% | 1.05%
18 | O=c1[nH]c2ccc(Cl)cc2c(-c2ccccc2)c1N1CCOCC1 | -4.65% | -0.51% | -3.04% | 89.4% | 88% | 0.985% | 1.15%
